{"data": "Measured values gathered from unrelated publications", "PIK3CA M1043I": "Phosphatidylinositol 4,5-bisphosphate 3-kinase catalytic subunit alpha isoform (PIK3CA, Homo sapiens, UniProt P42336, M1043I)", "PIK3CA": "Phosphatidylinositol 4,5-bisphosphate 3-kinase catalytic subunit alpha isoform (PIK3CA, Homo sapiens, UniProt P42336)", "PIK3CA E545K": "Phosphatidylinositol 4,5-bisphosphate 3-kinase catalytic subunit alpha isoform (PIK3CA, Homo sapiens, UniProt P42336, E545K)", "PIK3CA E545A": "Phosphatidylinositol 4,5-bisphosphate 3-kinase catalytic subunit alpha isoform (PIK3CA, Homo sapiens, UniProt P42336, E545A)", "PIK3CA H1047L": "Phosphatidylinositol 4,5-bisphosphate 3-kinase catalytic subunit alpha isoform (PIK3CA, Homo sapiens, UniProt P42336, H1047L)"}
{"Compound": "c1cnn2ncc(-c3ccnc(N4CCC45COC5)n3)c2c1", "target": "PIK3CA M1043I", "read-out": "binding", "tested at": "1 µM", "measurement": "remaining binding", "value": "67%"}
{"Compound": "O=S(=O)(Nc1cc(Sc2ncn[nH]2)c(O)c2ccccc12)c1ccc(-c2ccccc2)cc1", "target": "PIK3CA", "read-out": "enzyme activity", "mode": "inhibitor", "tested at": "1 µM", "measurement": "remaining activity", "value": "≥ 75%"}
{"Compound": "CCC(=O)N[C@@H]1CC[C@H](C(=O)N(C)c2ccc(-c3nc4ccccc4o3)cc2)C1", "target": "PIK3CA", "read-out": "cell-free assay", "technique": "competition with immobilised ligand", "tested at": "1 µM", "measurement": "remaining binding", "value": "88%"}
{"Compound": "CN(C)c1nccc(-c2cnc3ncccn23)n1", "target": "Phosphatidylinositol 4,5-bisphosphate 3-kinase catalytic subunit alpha isoform (PIK3CA, Homo sapiens, UniProt P42336, C420R)", "read-out": "binding", "tested at": "1 µM", "measurement": "remaining binding", "value": "58%"}
{"Compound": "CC(=O)Oc1ccc(-c2coc3c4c(c(CC=C(C)C)c(OC(C)=O)c3c2=O)OC(C)(C)C=C4)cc1OC(C)=O", "target": "Phosphatidylinositol 4,5-bisphosphate 3-kinase catalytic subunit alpha isoform (PIK3CA, Homo sapiens, UniProt P42336, E542K)", "read-out": "enzyme activity", "mode": "inhibitor", "technique": "ADP detection", "tested at": "10 µM", "measurement": "remaining activity", "value": "46.1%"}
{"Compound": "COc1cccc2c(NCc3ccccc3)nc(-n3c(N)nc4ccccc43)nc12", "target": "PIK3CA", "read-out": "target engagement in cells", "mode": "inhibitor", "technique": "chemoproteomics", "tested at": "20 mM", "measurement": "inhibition", "value": "5.6%"}
{"Compound": "C=CC(=O)N1CCC(C(=O)N(C)CCCC(=O)N2CCN(c3nc(-c4cnc(N)nc4C(F)F)nc(N4CCOCC4)n3)CC2)CC1", "target": "PIK3CA", "read-out": "cell-free assay", "technique": "TR-FRET", "measurement": "kinact", "value": "0.000406 s⁻¹"}
{"Compound": "F[C@@H]1CCN(c2nccc(-c3cnn4ncccc34)n2)C1", "target": "PIK3CA", "read-out": "binding", "tested at": "1 µM", "measurement": "remaining binding", "value": "100%"}
{"Compound": "CC(C)=CC(=O)CCCC(=O)N1CCN(c2nc(-c3cnc(N)nc3C(F)F)nc(N3CCOCC3)n2)CC1", "target": "PIK3CA", "read-out": "ligand displacement", "technique": "TR-FRET", "measurement": "kinact/KI", "value": "3210 M⁻¹ s⁻¹"}
{"Compound": "Cc1ccc(C(=O)Nc2ccc(CN3CCN(C)CC3)c(C(F)(F)F)c2)cc1C#Cc1cnc2cccnn12", "target": "PIK3CA E545K", "read-out": "enzyme activity", "mode": "inhibitor", "tested at": "23.5 nM", "measurement": "remaining activity", "value": "88%"}
{"Compound": "CN(C)c1ncnc(-c2ccc3nc(Nc4cc(CN5CCN(C(=O)CC(F)(F)F)CC5)ccn4)[nH]c3c2)c1Cl", "target": "PIK3CA E545K", "read-out": "cell-free assay", "technique": "competition with immobilised ligand", "tested at": "1 µM", "measurement": "remaining binding", "value": "76%"}
{"Compound": "Nc1ncnc2occ(-c3ccc(NC(=O)Nc4cc(C(F)(F)F)ccc4F)cc3)c12", "target": "PIK3CA M1043I", "read-out": "cell-free assay", "mode": "inhibitor", "tested at": "20 µM", "measurement": "remaining signal", "value": "100%"}
{"Compound": "C=CC(=O)N(C)CCCCC(=O)N1CCN(c2nc(-c3cnc(N)nc3C(F)F)nc(N3CCOCC3)n2)CC1", "target": "PIK3CA", "read-out": "cell-free assay", "technique": "TR-FRET", "measurement": "kinact/KI", "value": "20300 M⁻¹ s⁻¹"}
{"Compound": "C[C@H]1CCN(c2nccc(-c3cnn4ncccc34)n2)C1", "target": "PIK3CA E545A", "read-out": "binding", "tested at": "1 µM", "measurement": "remaining binding", "value": "100%"}
{"Compound": "CCCOc1ccc([C@@H]2[C@@H](C(=O)O)[C@H](c3ccc4c(c3)OCO4)CN2CC(=O)Nc2c(CC)cccc2CC)cc1", "target": "PIK3CA E545A", "read-out": "cell-free assay", "technique": "competition with immobilised ligand", "tested at": "1 µM", "measurement": "remaining binding", "value": "92%"}
{"Compound": "CN(C)c1nccc(-c2cnn3ncccc23)n1", "target": "PIK3CA H1047L", "read-out": "binding", "tested at": "1 µM", "measurement": "remaining binding", "value": "73%"}
{"Compound": "Cc1nccc(COC(=O)N2C[C@@H]3[C@@H](CNC(=O)c4ccc5[nH]nnc5c4)[C@@H]3C2)n1", "target": "Phosphatidylinositol 4,5-bisphosphate 3-kinase catalytic subunit alpha isoform (PIK3CA, Homo sapiens, UniProt P42336, H1047Y)", "read-out": "cell-free assay", "technique": "competition with immobilised ligand", "tested at": "1 µM", "measurement": "remaining binding", "value": "82%"}
{"Compound": "N[C@H]1CCN(c2nccc(-c3cnn4ncccc34)n2)C1", "target": "Phosphatidylinositol 4,5-bisphosphate 3-kinase catalytic subunit alpha isoform (PIK3CA, Homo sapiens, UniProt P42336, I800L)", "read-out": "binding", "tested at": "1 µM", "measurement": "remaining binding", "value": "100%"}
{"Compound": "CCC(=N\\O)/C(C)=C/c1ccc(F)cc1", "target": "PIK3CA M1043I", "read-out": "cell-free assay", "technique": "competition with immobilised ligand", "tested at": "1 µM", "measurement": "remaining binding", "value": "88%"}
{"Compound": "C=CC(=O)NCCCCC(=O)N1CCN(c2nc(-c3cnc(N)nc3C(F)F)nc(N3CCOCC3)n2)CC1", "target": "PIK3CA", "read-out": "ligand displacement", "technique": "TR-FRET", "measurement": "kinact", "value": "9.6e-05 s⁻¹"}
{"Compound": "O=c1nc(-c2ccccn2)sc2ccccc12", "target": "PIK3CA E545K", "read-out": "cell-free assay", "technique": "competition with immobilised ligand", "tested at": "1 µM", "measurement": "remaining binding", "value": "65%"}
{"Compound": "O=C(CSc1nc2nccnc2c(=O)n1CCc1ccccc1)Nc1ccccc1", "target": "PIK3CA", "read-out": "enzyme activity", "mode": "inhibitor", "tested at": "10 µM", "measurement": "inhibition", "value": "< 20%"}
{"Compound": "NS(=O)(=O)c1cc(NC(=O)Cc2ccccc2)ccc1Oc1cccc(Cl)c1", "target": "PIK3CA E545A", "read-out": "cell-free assay", "technique": "competition with immobilised ligand", "tested at": "1 µM", "measurement": "remaining binding", "value": "69%"}
{"Compound": "Cc1ccc(C(=O)NCc2ccsc2)cc1C#Cc1cn(C(C)C)c2ncnc(N)c12", "target": "Phosphatidylinositol 4,5-bisphosphate 3-kinase catalytic subunit alpha isoform, with p85 (PIK3CA, Homo sapiens, UniProt P42336)", "read-out": "enzyme activity", "mode": "inhibitor", "tested at": "1 µM", "measurement": "activity vs control", "value": "97%"}
{"Compound": "Cc1cnn2ncc(-c3ccnc(N(C)C)n3)c2c1", "target": "PIK3CA H1047L", "read-out": "binding", "tested at": "1 µM", "measurement": "remaining binding", "value": "77%"}
{"Compound": "CN(C)CC#Cc1ccc(OCCCc2sc(N3CCc4cccc(C(=O)Nc5nc6ccccc6s5)c4C3)nc2C(=O)O)c(F)c1", "target": "PIK3CA M1043I", "read-out": "cell-free assay", "technique": "competition with immobilised ligand", "tested at": "1 µM", "measurement": "remaining binding", "value": "96%"}
